# TNF death inh: TNF-alpha cell death inhibition in Jurkat FADD-/- cells | AID 463075 | activation (protection from cell death), % at 10 µM | Jurkat FADD-/- TNF necroptosis rescue, ATP luminescence, 24 h; 0 = TNF only, 100 = no-TNF cells | 220,000 tested, 0.068% active;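 active = activation, meaning protection from cell death, of at least 50% relative to plate controls; inactive = activation below 50%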;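 note: necroptosis triggered by 40 ng/mL TNF-alpha added together with compound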
# HSV augment: increases HSV replication in cells. AID 1956. maximum fold increase. HSV replication augmentation in cells, fold increase. 220,000 tested, 0.005% active; in the data active = maximum fold increase above about 1.5; inconclusive = no clear call, values can overlap the other calls; tested in PC3 cells
# zVAD death inh: blocks zVAD induced death of L929 cells. L929 zVAD necroptosis rescue, ATP luminescence, 24 h; with zVAD 60 µM. viability rescue, % at 10 µM. 220,000 tested, 0.38% active;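 active = activation, scaled between plate controls, above about 75%, limit read from the data; inactive = activation under that limit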
# Autophagy mod: autophagy modulation, high-content screen; calls only at 10 µM (by protocol); 190,000 tested, 0.98% active; MEF GFP-LC3 puncta imaging; test concentration mostly 10 µM;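 active = percentage of spot-positive cells more than 3 SD above its plate mean, without a fluorescence outlier flag or 80% toxicity; inconclusive = no clear call, values can overlap the other calls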
# Dynein cargo inh: dynein cargo transport inhibition. 3617.4 mouse cells, GR-EGFP nuclear translocation imaging; test concentration mostly 20 µM; stimulated with dexamethasone, 1 µM; stronger effect = lower value. 220,000 tested, 0.47% active. z-score, hits read low;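 active = plate z-score of nuclear minus cytoplasmic receptor signal below a set negative limit, without overly bright fluorescence or cell loss, cut at about -3.5 in these data, passing the limit was not always enough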;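 note: z-score of nuclear minus cytoplasmic ring GR-EGFP intensity difference per well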
#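 Buffer or medium: tet-free medium with charcoal-stripped serum / Also added: dexamethasone agonist, 1.0 µM final, for 30 min / Timing: induction 48 h, compound 1 h, agonist 30 min / Measured by: high-content fluorescence imaging after fixation / Read-out: nuclear-to-cytoplasmic GR-EGFP distribution per well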
# Furin inhibitor: human furin inhibition; P09958; AID 463115; inhibition, % at 20 µM or 30 µM; purified furin, fluorogenic substrate cleavage; 220,000 tested, 0.061% active; in the data active = inhibition above about 25%
# Target sequence (P09958 108-714 limits assumed): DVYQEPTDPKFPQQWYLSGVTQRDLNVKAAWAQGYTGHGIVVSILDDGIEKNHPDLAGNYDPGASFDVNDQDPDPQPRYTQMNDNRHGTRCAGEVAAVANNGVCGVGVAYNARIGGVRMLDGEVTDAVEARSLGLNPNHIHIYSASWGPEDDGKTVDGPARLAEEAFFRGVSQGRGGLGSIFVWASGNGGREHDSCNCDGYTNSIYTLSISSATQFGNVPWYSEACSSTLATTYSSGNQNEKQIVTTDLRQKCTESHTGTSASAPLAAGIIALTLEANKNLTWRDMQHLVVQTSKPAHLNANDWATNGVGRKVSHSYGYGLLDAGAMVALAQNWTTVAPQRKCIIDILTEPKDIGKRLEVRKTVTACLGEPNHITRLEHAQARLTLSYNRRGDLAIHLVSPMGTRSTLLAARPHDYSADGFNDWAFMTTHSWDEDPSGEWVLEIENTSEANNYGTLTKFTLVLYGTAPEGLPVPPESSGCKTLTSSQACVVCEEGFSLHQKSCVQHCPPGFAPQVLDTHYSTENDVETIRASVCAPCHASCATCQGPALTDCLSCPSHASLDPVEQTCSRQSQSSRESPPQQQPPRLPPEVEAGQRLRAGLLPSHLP
# Numbers stand for hits; 0 = inactive; ? = inconclusive; - = not tested or not shown; + = active, no number. In the library only some 1.8% were active in any assay of this set; here they are far more common.
SMILES,TNF death inh,HSV augment,zVAD death inh,Autophagy mod,Dynein cargo inh,Furin inhibitor
C#C[C@]1(O)CC[C@H]2[C@@H]3CCc4cc(OC5CCCC5)ccc4[C@H]3CC[C@@]21C,-,0,-,-,-,-
Cc1cc(C)n(C(=O)c2c([N+](=O)[O-])c(C)nn2C)n1,0,0,0,0,0,0
CN(C)C(=O)CSc1cccc2cccnc12,0,0,0,+,0,0
COc1ccc(CCNC(=O)Cn2c([N+](=O)[O-])cnc2C)cc1OC,0,0,0,0,0,0
O=C(O)c1cccc(COCC(F)(F)C(F)F)c1,0,0,0,+,0,0
CN1CC=C2C(C#N)=C(N)C(C#N)(C#N)[C@H](c3ccoc3)[C@H]2C1,0,?,0,+,0,0
CSC1=NC(=O)/C(=C/c2ccc(SC)cc2)S1,0,0,0,0,0,0
CCCCC(=O)Nc1ccc(NC(=O)c2ccccc2[N+](=O)[O-])cc1OC,0,0,0,0,0,0
COc1ccc(-n2c(SCc3ccc(C#N)cc3)nnc2-c2ccccn2)cc1,0,0,0,0,0,0
COC(=O)COc1ccc(/C=N/NC(=O)c2ccc(N(Cc3ccccc3)S(C)(=O)=O)cc2)cc1,0,0,0,0,0,0
Cc1ccc(Nc2nc(NCCCN3CCOCC3)nc(N)c2[N+](=O)[O-])cc1,0,0,0,+,0,0
N#C/C(=C\c1ccc(N2CCOCC2)o1)c1ccccc1,0,0,0,0,0,0
Cc1ccccc1Oc1nc(-c2ccccn2)nc2ccccc12,0,0,0,-,0,0
COc1ccc(-c2ncccc2OC(=O)C23CC4CC(CC(C4)C2)C3)cc1,0,0,0,0,0,0
CCc1nc(SCC(=O)N2c3ccccc3CC2C)c2c(C)c(C)sc2n1 (stereo not given),0,0,0,0,0,0
N/C(=N\O)c1ccccc1N1CCCCC1,0,0,0,0,0,0
COc1ccc2nc(N3C(=O)/C(=C/c4ccc(Cl)cc4)NC3=S)sc2c1,0,0,0,+,0,0
Cc1cc(NC(=O)CSc2nnc(N)s2)c([N+](=O)[O-])cc1C,0,0,0,0,0,0
CSc1ccccc1C(=O)N1CCc2ccccc2C1,0,0,0,+,0,0
CCCNC(=O)Cn1c(=O)/c(=C\c2ccc(-c3cccc([N+](=O)[O-])c3)o2)s/c1=C\C(=O)C(C)(C)C,0,0,0,+,0,0
CCc1[nH]c(C(=O)O)c(C)c1C(=O)OC,0,0,0,-,0,0
CCNS(=O)(=O)c1ccc(NC(=O)CC(C)c2ccccc2)cc1 (stereo not given),0,0,0,0,0,0
N/C(Cc1ccc(Cl)cc1)=N\OC(=O)C1CCCCC1,0,0,0,0,0,0
O=C(NC1CCCCC1)C12CC3CC(CC(Cl)(C3)C1)C2,0,0,0,0,0,0
Cc1ccc(Cl)cc1NC(=O)c1cnn2c1NC(c1ccco1)CC2C(F)(F)F (stereo not given),0,0,0,0,0,0
SMILES,TNF death inh,HSV augment,zVAD death inh,Autophagy mod,Dynein cargo inh,Furin inhibitor
CC(=O)Nc1ccc(N2CCc3c(C)c(C#N)c4nc5ccccc5n4c32)cc1,0,0,0,+,0,0
COc1ccc(NC(=O)Cn2cnc3sc(C)c(S(=O)(=O)N4CCN(C)CC4)c3c2=O)cc1OC,0,0,0,0,0,0
Cc1ccccc1NC(=S)N1CCC(NC(=O)c2ccco2)CC1,0,0,0,0,0,0
CCCNC(=O)c1ccc2c(=O)n3c(-c4ccc(C)cc4)csc3nc2c1,0,0,0,-,0,0
O=C(Oc1ccc(Br)cc1C(=O)/C=C/c1ccccc1F)c1ccco1,0,-,0,0,-5.76,0
Cc1c(CN(C)Cc2cn(C)nc2-c2ccccc2F)[nH]c2ccccc12,0,0,0,+,0,0
COc1ccc(NCC(=O)N/N=C/C2CCCCC2)cc1,0,0,0,-,0,0
Cc1cccc(C)c1NC(=O)CSc1nnc(C)n1CC1CCCO1 (stereo not given),0,0,0,0,0,0
Cc1noc(C)c1CSc1nc2ccccc2n1C,0,0,0,+,0,0
COc1cc2[nH]c3c(N4CCN(c5ccccn5)CC4)ncnc3c2cc1OC,0,-,0,+,0,0

# Compound activity as filed in PubChem BioAssay.
